The text below walks through data of publication PMC10905692 (ACS Omega, 2024).

Entries after “also recorded” stand apart in the source; their conditions may differ.

For assay [1], the target named is T1, PTP1B (Homo sapiens, UniProt P18031).
T1 sequence (P18031 1-435): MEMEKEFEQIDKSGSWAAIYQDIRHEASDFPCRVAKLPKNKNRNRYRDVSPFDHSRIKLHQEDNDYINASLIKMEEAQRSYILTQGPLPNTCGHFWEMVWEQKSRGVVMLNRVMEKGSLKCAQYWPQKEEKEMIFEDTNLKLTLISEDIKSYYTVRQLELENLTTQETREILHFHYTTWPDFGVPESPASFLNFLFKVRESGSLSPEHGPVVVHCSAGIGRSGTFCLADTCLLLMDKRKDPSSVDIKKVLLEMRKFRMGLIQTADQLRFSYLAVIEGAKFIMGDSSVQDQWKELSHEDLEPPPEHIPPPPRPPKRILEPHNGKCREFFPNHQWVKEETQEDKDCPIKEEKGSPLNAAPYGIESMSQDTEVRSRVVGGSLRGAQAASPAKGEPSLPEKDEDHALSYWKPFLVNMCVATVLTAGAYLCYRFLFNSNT
In words: Fluorescence quenching measurement of binding affinity. The note with it: for n (number of binding sites) / KSV (Stern–Volmer constant): fluorescence quenching; for KSV (Stern–Volmer constant): 0–25 μM inhibitor. The gist of the method:
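Intrinsic fluorescence quenching of human recombinant PTP1B, at the enzyme level of the activity assays, in assay buffer. Test compound was added at 0, 1.6, 3.2, 6.2, 12.5 and 25 μM. Emission spectra were recorded over 300–400 nm with 250 nm excitation and 2 nm slits. KSV was obtained by Stern–Volmer analysis; binding constant KA and number of sites n from eqs 9–10.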

Assay [2] concerns the target T1, PTP1B. Nature of the assay: Enzyme kinetic assay. The assay is classed as biochemical. The settings on record: for kinetic mode: Lineweaver–Burk plots; for KIS: inhibition constant for enzyme–substrate complex. In outline:
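Human recombinant PTP1B in Tris-HCl pH 7.5 buffer (25 mM Tris, 1 mM EDTA, 2 mM 2-mercaptoethanol, 1 mM dithiothreitol); test compounds dissolved in DMSO. Steady-state rates were taken across varied inhibitor and substrate concentrations and analysed by Lineweaver–Burk and Dixon plots. KI and KIS came from secondary plots of slopes or 1/Vmax intercepts vs inhibitor concentration (eqs 2–4). Reversibility was judged from activity vs enzyme concentration at several inhibitor levels.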

The target in assay [3] is T1, PTP1B. Nature of the assay: PTP1B inhibitory assay. It is filed as biochemical.
For assay [4], the target named is T1, PTP1B. In words: Time-dependent assays and progress curves. The assay is classed as biochemical. In outline:
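PTP1B was preincubated with test compound for 0, 5, 10, 15, 30, 45, 60 or 75 min (0.2 μM), then residual activity was read. Progress curves were recorded at actual substrate concentration across several inhibitor concentrations by absorbance at 405 nm, […] the ~10 min lag. vi, vs, kobs and Ki app were fitted with eqs 5–8. kobs was plotted against inhibitor concentration to give k3 and k4.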

[5] abbreviates: Ki (inhibition constant), estimated using Dixon plots.
[6] abbreviates: KI, inhibition constant for free enzyme, secondary plots.

Usually Kd stands for the equilibrium constant for the complex coming apart. Low values mean higher affinity, high ones lower affinity. Usually IC50 stands for the concentration that gives 50% inhibition. A low value points to inhibition by little substance. Turning to `CC1(C)C=Cc2c(cc(O)c3c(=O)cc(-c4ccc(O)cc4)oc23)O1` [Compound 7, atalantoflavone], at PTP1B [1], binding was put at a Kd of 72.5 µM, the “n (number of binding sites)” value amounted to 0.93 and the “KSV (Stern–Volmer constant)” value is 0.0569 × 10^5 L·mol^–1. The Ki at PTP1B [2] (setting [5]) is 0.45 µM. The kinetic mode result on PTP1B [2] is reported as “competitive”. The same molecule displayed an IC50 on PTP1B [3] of 1.19 ± 0.3 µM.
Consider `O=c1cc(-c2ccc(O)cc2)oc2cc(O[C@@H]3O[C@H](CO)[C@@H](O)[C@H](O)[C@H]3O)cc(O)c12` [Compound 13, apigenin-7-O-β-D-glucopyranoside], for which, on PTP1B [1], the affinity, expressed as Kd, was 22.1 µM; the “n (number of binding sites)” value turned out to be 0.97; the “KSV (Stern–Volmer constant)” value is on record as 0.3803 × 10^5 L·mol^–1. For the same molecule, at PTP1B [2] (setting [6]), the Ki came out at 0.18 µM. For the same molecule, the Ki at PTP1B [2] (setting [5]) is 0.18 µM. In addition, the kinetic mode entry at PTP1B [2] was “mixed type I”. For the same molecule, the KIS on PTP1B [2] (secondary plots) is 0.80 µM. Moreover, the IC50 at PTP1B [3] stood at 0.22 ± 0.3 µM. The “fold better inhibition than mother skeleton” value at PTP1B [3] (glycosides 11 vs 6 and 13 vs 8) is recorded as 27 fold.
On to `CC1(C)C=Cc2c(cc(O)c3c2O[C@H](c2ccccc2)[C@@H](O)C3=O)O1` [Compound 1, (2R,3R)-3,5-dihydroxy-8,8-dimethyl-2-phenyl-2,3-dihydro-4H,8H-pyrano[2,3-f]chromen-4-one], for which, on PTP1B [1], the Kd was 27.8 µM, the “n (number of binding sites)” value is on record as 1.09 and the “KSV (Stern–Volmer constant)” value is given as 0.4375 × 10^5 L·mol^–1. Also, the Ki at PTP1B [2] (setting [5]) was 0.07 µM. Further, the kinetic mode result on PTP1B [2] was “competitive mode; also recorded: competitive inhibitors”. At PTP1B [2] (initial velocity plots at different inhibitor concentrations), the “reversibility of the inhibitor to the enzyme” value is “typical reversibility”. At PTP1B [4], this molecule displayed a Ki of 0.0641 µM. Further, the time-dependent inhibition type entry on PTP1B [4] (preincubation 0–75 min, kobs vs inhibitor concentration linear) is recorded as “simple slow-binding inhibitor; also recorded: slow binding mode; also recorded: slow binding characteristics”. On PTP1B [4] (slow-binding, progress curves), this molecule yielded a k3 of 0.2262 μM^–1 min^–1 and a k4 of 0.0145 min^–1. In addition, the “fold more effective (inhibition activity)” value at PTP1B [3] (trans 1 vs cis 2) was found to be 13 fold.
As for `O=C1c2c(O)cc(O)cc2O[C@H](c2ccc(O)cc2)[C@H]1O` [Compound 6, dihydrokaempferol], at PTP1B [1], the Kd came out at 10000 µM, the “n (number of binding sites)” value was 0.79 and the “KSV (Stern–Volmer constant)” value is on record as 0.0002 × 10^5 L·mol^–1. At PTP1B [2] (setting [5]), the Ki is 34.7 µM. For the same molecule, the kinetic mode entry at PTP1B [2] is “noncompetitive”. This molecule registered an IC50 against PTP1B [3] of 35.4 ± 0.7 µM.
Take `CC1(C)C=Cc2c(cc(O)c3c2O[C@H](c2ccccc2)[C@H](O)C3=O)O1` [Compound 2, (2R,3S)-3,5-dihydroxy-8,8-dimethyl-2-phenyl-2,3-dihydro-4H,8H-pyrano[2,3-f]chromen-4-one]: on PTP1B [1], binding was characterised by a dissociation constant (Kd) of 370 µM, the “n (number of binding sites)” value stood at 1.16 and the “KSV (Stern–Volmer constant)” value is 0.0304 × 10^5 L·mol^–1. Moreover, the Ki at PTP1B [2] (setting [5]) was 1.04 µM. Also, the kinetic mode entry on PTP1B [2] is reported as “competitive inhibitors”. The concentration for half-maximal inhibition (IC50) against PTP1B [3] worked out at 2.24 ± 0.5 µM.
In the case of `O=c1cc(-c2ccc(O)cc2)oc2cc(O)cc(O)c12` [Compound 8, apigenin], on PTP1B [1], the Kd is 769 µM, the “n (number of binding sites)” value is listed as 1.02 and the “KSV (Stern–Volmer constant)” value is 0.0056 × 10^5 L·mol^–1. Further, the Ki on PTP1B [2] (setting [5]) is 2.9 µM. Further, the kinetic mode entry at PTP1B [2] was “competitive”. On PTP1B [3], this molecule displayed an IC50 of 5.99 ± 0.5 µM.
Consider `CC1(C)C=Cc2c(cc(O)c3c2O[C@H](c2ccc(O)cc2)[C@@H](O)C3=O)O1` [Compound 5, yukovanol], for which, on PTP1B [1], the affinity, expressed as Kd, was 1110 µM; the “n (number of binding sites)” value was found to be 1.20; the “KSV (Stern–Volmer constant)” value is 0.0132 × 10^5 L·mol^–1. Moreover, the Ki on PTP1B [2] (setting [5]) was 3.46 µM. Further, on PTP1B [2], the kinetic mode entry is given as “noncompetitive inhibitor”. On PTP1B [3], this molecule yielded a half-inhibitory concentration (IC50) of 3.07 ± 0.2 µM. Besides, on PTP1B [3] (pyran compound 5 vs 6), the “fold effective vs mother compound” value was found to be 9 fold.
On to `O=c1cc(-c2ccc(O)cc2O)oc2cc(O)cc(O)c12` [Compound 10, norartocarpetin], for which, on PTP1B [1], the affinity, expressed as Kd, was 833 µM; the “n (number of binding sites)” value came out at 1.06; the “KSV (Stern–Volmer constant)” value was 0.0124 × 10^5 L·mol^–1. The molecule also yielded a Ki on PTP1B [2] (setting [6]) of 2.68 µM. Further, on PTP1B [2] (setting [5]), the Ki was 2.71 µM. In addition, at PTP1B [2], the kinetic mode entry is on record as “mixed-type inhibitions; also recorded: mixed type I”. The KIS on PTP1B [2] (secondary plots) came to 5.23 µM. Also, the IC50 against PTP1B [3] worked out at 3.39 ± 0.2 µM.
